Experimental data pooled from the literature.
Compare with care: the assays were run in different laboratories.
Target: Peripheral plasma membrane protein CASK (CASK, Homo sapiens, UniProt O14936)
Residues used in one study (O14936 1-926): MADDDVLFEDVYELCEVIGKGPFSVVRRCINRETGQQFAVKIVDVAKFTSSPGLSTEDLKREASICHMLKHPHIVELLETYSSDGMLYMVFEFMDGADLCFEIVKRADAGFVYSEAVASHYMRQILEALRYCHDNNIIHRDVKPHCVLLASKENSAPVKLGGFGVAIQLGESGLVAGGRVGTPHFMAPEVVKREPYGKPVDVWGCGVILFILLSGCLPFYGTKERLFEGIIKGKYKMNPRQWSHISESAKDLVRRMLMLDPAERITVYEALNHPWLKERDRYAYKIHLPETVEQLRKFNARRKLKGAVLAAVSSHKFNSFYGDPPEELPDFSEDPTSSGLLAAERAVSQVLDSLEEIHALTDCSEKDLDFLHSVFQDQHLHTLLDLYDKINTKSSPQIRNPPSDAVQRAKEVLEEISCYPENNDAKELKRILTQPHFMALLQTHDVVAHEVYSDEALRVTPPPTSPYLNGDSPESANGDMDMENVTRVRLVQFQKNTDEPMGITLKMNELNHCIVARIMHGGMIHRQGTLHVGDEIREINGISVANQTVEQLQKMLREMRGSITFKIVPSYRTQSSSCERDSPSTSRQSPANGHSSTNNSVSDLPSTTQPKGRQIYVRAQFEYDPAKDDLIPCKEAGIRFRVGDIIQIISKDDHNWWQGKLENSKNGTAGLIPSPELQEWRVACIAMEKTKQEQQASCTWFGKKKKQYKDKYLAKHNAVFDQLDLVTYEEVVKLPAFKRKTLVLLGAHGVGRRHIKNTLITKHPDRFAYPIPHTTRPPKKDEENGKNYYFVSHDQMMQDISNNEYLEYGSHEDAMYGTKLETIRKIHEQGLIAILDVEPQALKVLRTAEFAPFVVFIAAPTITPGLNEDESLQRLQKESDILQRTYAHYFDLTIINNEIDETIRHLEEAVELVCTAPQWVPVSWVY

COc1cnc(Nc2cccc(S(N)(=O)=O)c2)nc1N1CCN(c2ccccc2)C(=O)C1
remaining binding (binding, competition with immobilised ligand; 1 µM): 79%

Cc1cnc(Nc2ccc(C(=O)N3CCC(N4CCCC4)CC3)cc2)nc1-c1cc2ccccc2s1
remaining binding (binding, competition with immobilised ligand; 1 µM): 100%

COc1cnc(Nc2cccc(S(N)(=O)=O)c2)nc1N1CCN(c2ccccc2)CC1
remaining binding (binding, competition with immobilised ligand; 1 µM): 95%

Cn1nc(C(=O)NCc2ccc(C(=O)O)cc2)cc1-c1ccc2[nH]ccc2c1
remaining binding (cell-free assay, competition with immobilised ligand; 0.1 µM): 69%

F[C@@H]1CCN(c2nccc(-c3cnn4ncccc34)n2)C1
remaining binding (binding; 1 µM): 100%

O=C(c1ccc(Nc2ncc(Cl)c(-c3ccc(Cl)s3)n2)cc1)N1CCC(N2CCCC2)CC1
remaining binding (binding, competition with immobilised ligand; 1 µM): 87%

N[C@@H]1CCN(c2nccc(-c3cnn4ncccc34)n2)C1
remaining binding (binding; 1 µM): 100%

COc1ncc2cc3ccccc3nc2c1C#N
remaining binding (cell-free assay, competition with immobilised ligand; 5 µM): 99%

CSc1cccnc1N1CCN(Cc2nc3ccccc3[nH]2)CC1
remaining binding (cell-free assay, competition with immobilised ligand; 1 µM): 100%

c1cnn2ncc(-c3ccnc(N4CCC45COC5)n3)c2c1
remaining binding (binding; 1 µM): 81%

O=C(Nc1c[nH]nc1C(=O)NC1CCNCC1)c1cc(F)cc(F)c1
remaining binding (binding, competition with immobilised ligand; 1 µM): 66%

C[C@H]1CCN(c2nccc(-c3cnn4ncccc34)n2)C1
remaining binding (binding; 1 µM): 74%

CCC(=N\O)/C(C)=C/c1ccc(F)cc1
remaining binding (cell-free assay, competition with immobilised ligand; 1 µM): 70%

O=C(c1ccc(Nc2nccc(-c3cc4ccccc4s3)n2)cc1)N1CCC(N2CCCC2)CC1
remaining binding (binding, competition with immobilised ligand; 1 µM): 85%

CN(c1nccc(-c2cnn3ncccc23)n1)C1CC1
remaining binding (binding; 1 µM): 100%

Cn1nc(C(F)(F)F)cc1-c1cnc(N2CCc3cc(S(=O)(=O)Nc4c(F)cc(Cl)cc4F)cc(N4CCCC4=O)c32)nc1
remaining binding (cell-free assay, competition with immobilised ligand; 1 µM): 77%

Nc1ncc2c(n1)-c1c([nH]c3ccc(C#CC4CC4)cc13)CCCC2
remaining binding (binding, competition with immobilised ligand; 1 µM): 88%

O=c1nc(-c2ccccn2)sc2ccccc12
remaining binding (binding, competition with immobilised ligand; 1 µM): 84%

C[C@@H](c1ccc(-n2cnc3c(N)ncnc32)cc1)N1CCc2nn(C)c(Cc3ccccc3)c2C1=O
remaining binding (binding, competition with immobilised ligand; 0.1 µM): 80%

N#CC1(c2ccccn2)CCN(Cc2cc(C(=O)N3CCCC3)c(=O)n3ccccc23)CC1
remaining binding (cell-free assay, competition with immobilised ligand; 1 µM): 100%

CN(C)c1ncc(F)c(-c2cnn3ncccc23)n1
remaining binding (binding, competition with immobilised ligand; 1 µM): 79%
